Experimental data: article PMC2652250 (Biochemistry, 2008)
Several values for one entry are separate records, joined by “and”; a condition that tells them apart may be missing. Equal values may be shown once. Each block holds one compound with its values, some of them ahead of it.

Experiments:
[1] = biological target: cNTnC(C35S/C84S)·Ca^2+·cTnI147−163 (Homo sapiens, UniProt P19429+P63316, C35S/C84S); type: binding; conditions: for chemical shift changes on titration (in words): 100 mM stock added to the NMR sample
[2] = biological target: cNTnC(C35S/C84S)·Ca^2+·cTnI144−163 (Homo sapiens, UniProt P19429+P63316, C35S/C84S); type: binding; conditions: for chemical shift changes on titration (in words): 100 mM stock added to the NMR sample; for drug-induced backbone amide chemical shift changes: 1.0 mM cNTnC(C35S/C84S), […] cTnI144−163, Figure 6; for Kd: global fit of HSQC chemical shift changes, pH 6.7, 30 °C
[3] = biological target: cTnC·3Ca^2+·cTnI34−71·cTnI128−163; conditions: cited from earlier work
[4] = Solubility and precipitation in aqueous solution / NMR samples during titration
skinned muscle fibers = conditions: cited from earlier work
[5] = biological target: cTnC·3Ca^2+·cTnI32−79·cTnI128−180; conditions: cited from earlier work
cTnI144−163 = cTnI144−163 (Homo sapiens, UniProt P19429); assay: 1D 1H NMR titration of levosimendan into free cTnI144−163 peptide; type: binding; conditions: data not shown
cTnI147−163 = cTnI147−163 (Homo sapiens, UniProt P19429); assay: 1D 1H NMR titration of levosimendan into free cTnI147−163 peptide; type: binding; conditions: data not shown
Procedure, shortened: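 Test compound stocks were made fresh in DMSO-d6 for every titration and shielded from light; concentrations were determined gravimetrically. […] 1D 1H spectra were recorded at 500 MHz.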

perfused hearts = conditions: cited from earlier work
[6] = biological target: sTnC·4Ca^2+·sTnI1−182·sTnT156−262; conditions: cited from earlier work
cNTnC(WT)·Ca^2+ = conditions: WT isoform; cited from earlier work
cNTnC(C35S/C84S)·Ca^2+ = cNTnC(C35S/C84S)·Ca^2+ (Homo sapiens, UniProt P63316, C35S/C84S); assay: 2D 1H-15N HSQC NMR titration of cNTnC; type: binding

cNTnC(C35S/C84S)·Ca^2+·cTnI144−163, sequence (P19429 145-164, other chains not shown): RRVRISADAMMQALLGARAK

Compound: NCCCCCCNS(=O)(=O)c1cccc2c(Cl)cccc12 [W7, N-(6-aminohexyl)-5-chloro-1-naphthalenesulfonamide]
Kd [3]: ~0.5 mM

Compound: CC1CC(=O)NN=C1c1ccc(Cl)cc1 (stereo not drawn) [CMDP, 6-(4-chlorophenyl)-5-methyl-4,5-dihydro-3(2H)-pyridazinone]
drug-induced backbone amide chemical shift changes [2]: ≤ 60 Hz

Compound: C[C@@H]1CC(=O)NN=C1c1ccc(NN=C(C#N)C#N)cc1 [levosimendan, (−)-[4-(1,4,5,6-tetrahydro-4-methyl-6-oxo-3-pyridazinyl)phenyl]hydrozonopropanedinitrile]
solubility in aqueous solution (in words) [4]: insoluble in aqueous solution
concentration of maximal effect (skinned muscle fibers): 10 µM
Kd [5]: ≥ 0.2 mM
chemical shift change of the peptide in the presence of drug (in words) (cTnI144−163): no chemical shift change
chemical shift change of the peptide in the presence of drug (in words) (cTnI147−163): no chemical shift change
lowest concentration with multiple effects (perfused hearts): 0.3 µM

Compound: CC(C)(C)CC(C)(C)c1ccc(OCCOCCOCCOCCO)cc1 [anapoe, 2-[2-(2-{2-[4-(1,1,3,3-tetramethylbutyl)phenoxy]ethoxy}ethoxy)ethoxy]ethanol]
Kd [6]: ~0.64 mM

Compound: Ac-RISADAMMQALLGARAK-NH2 [cTnI147−163]
stoichiometry of binding (cNTnC(WT)·Ca^2+): 1/1
solubility in aqueous solution (in words) [4]: highly soluble in aqueous solution
stoichiometry of binding (cNTnC(C35S/C84S)·Ca^2+; C35S/C84S isoform): 1/1
equiv of peptide required to saturate the protein (cNTnC(C35S/C84S)·Ca^2+; solid peptide added, pH 6.7): 3−3.5 equiv

Continued, values first:

chemical shift changes on titration (in words) [1]: No chemical shift changes were observed
chemical shift changes on titration (in words) [2]: No chemical shift changes were observed
Compound: COc1ccc(C2=NNC(=O)CC2)cc1 [MPDP, 6-(4-methoxyphenyl)-4,5-dihydro-3(2H)-pyridazinone]

Kd [1]: 11 mM
drug-induced backbone amide chemical shift changes [2]: ≤ 20 Hz
Kd [2]: 2.65 mM
Compound: CC1CC(=O)NN=C1c1ccc(-n2ccnc2)cc1 (stereo not drawn) [CI-930, 4,5-dihydro-6-[4-(1-imidazol-1-yl)phenyl]-5-methyl-4,5-dihydro-3(2H)-pyridazinone]

chemical shift changes on titration (in words) [1]: No chemical shift changes were observed
chemical shift changes on titration (in words) [2]: No chemical shift changes were observed
Compound: O=C1CCC(c2ccc(-n3ccnc3)cc2)=NN1 [imazodan, 4,5-dihydro-6-[4-(1-imidazol-1-yl)phenyl]-3(2H)-pyridazinone]

solubility in aqueous solution (in words) [4]: highly soluble in aqueous solution
Kd [1]: 6.5 mM
drug-induced backbone amide chemical shift changes [2]: ≤ 20 Hz
Kd [2]: 1.5 mM and ~1.5 mM
Compound: CC1CC(=O)NN=C1c1ccc(N)cc1 (stereo not drawn) [AMDP, 6-(4-aminophenyl)-5-methyl-4,5-dihydro-3(2H)-pyridazinone]
